ChEMBL document CHEMBL1641447, “Rational design and synthesis of potent aminoglycoside antibiotics against resistant bacterial strains” (2011)
≈ marks a conversion by molar mass, not a printed value.

How the values were obtained:
Format in all cases: functional
Klebsiella pneumoniae = test: Antibacterial activity against Klebsiella pneumoniae ATCC 700603 after 16-20 hrs by microdilution broth method
Procedure, shortened: (§1)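 CLSI broth microdilution with test agents as hydrochloride salts (HPLC purity over 98%), twofold dilutions in 96-well trays. Actively growing broth cultures were diluted to McFarland 0.5 for the inoculum. Trays were covered and incubated at 37 °C for 16–20 h. MIC (µg/mL) was the lowest concentration without visible growth; triplicate runs.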

Escherichia coli [1] = test: Antibacterial activity against Escherichia coli ATCC 35218 after 16-20 hrs by microdilution broth method; procedure, shortened: as §1
Enterococcus faecalis = test: Antibacterial activity against Enterococcus faecalis ATCC 29212 after 16-20 hrs by microdilution broth method; procedure, shortened: as §1
Pseudomonas aeruginosa = test: Antibacterial activity against Pseudomonas aeruginosa ATCC 27853 after 16-20 hrs by microdilution broth method; procedure, shortened: as §1
[2] = test system: Staphylococcus epidermidis; test: Antibacterial activity against Staphylococcus epidermidis 07-9 clinical isolate expressing APH(30)-IIIa after 16-20 hrs by microdilution broth method
Procedure, shortened: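 Clinical isolate from a Beijing Friendship Hospital patient (2007), with aph(3′)-IIIa confirmed by PCR. CLSI broth microdilution with hydrochloride salts in twofold dilutions, inoculum from actively growing culture at McFarland 0.5, 37 °C for 16–20 h in covered trays. MIC (µg/mL) was the lowest concentration inhibiting visible growth; triplicate runs.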

Staphylococcus aureus [3] = test: Antibacterial activity against Staphylococcus aureus ATCC 29213 after 16-20 hrs by microdilution broth method; procedure, shortened: as §1
[4] = test system: Staphylococcus epidermidis; test: Antibacterial activity against Staphylococcus epidermidis ATCC 12228 after 16-20 hrs by microdilution broth method; procedure, shortened: as §1
Staphylococcus aureus [5] = test: Antibacterial activity against methicillin-resistant Staphylococcus aureus ATCC 33591 after 16-20 hrs by microdilution broth method
Procedure, shortened: (§2)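 CLSI broth microdilution on hydrochloride salts (HPLC purity over 98%). Actively growing broth cultures were adjusted to McFarland 0.5 and added to 2-fold drug dilutions to give a final inoculum of […]. Trays were covered and incubated at 37 °C for 16–20 h. MIC ([…]) was taken as the lowest concentration preventing visible growth. Tests were run in triplicate.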

Escherichia coli [6] = test: Antibacterial activity against Escherichia coli BL21 expressing pET29a engineering strain expressing APH(30)-Ia after 16-20 hrs by microdilution broth method; procedure, shortened: as §2
Mortierella alpina = test: Antibacterial activity against Mortierella alpina ATCC 32221 after 16-20 hrs by microdilution broth method
Escherichia coli [7] = test: Antibacterial activity against Escherichia coli ATCC 25922 after 16-20 hrs by microdilution broth method; procedure, shortened: as §1
[8] = test system: Staphylococcus epidermidis; test: Antibacterial activity against methicillin-resistant isolate Staphylococcus epidermidis 08-18 after 16-20 hrs by microdilution broth method; procedure, shortened: as §2

Row | Compound | MIC (Klebsiella pneumoniae) | MIC (Escherichia coli [1]) | MIC (Enterococcus faecalis) | MIC (Pseudomonas aeruginosa) | MIC [2] | MIC (Staphylococcus aureus [3]) | MIC [4] | MIC (Staphylococcus aureus [5]) | MIC (Escherichia coli [6]) | MIC (Mortierella alpina) | MIC (Escherichia coli [7]) | MIC [8]
1 | NC[C@H]1O[C@H](O[C@H]2[C@H](O)[C@@H](O[C@H]3O[C@H](CO)[C@@H](O)[C@H](N)[C@H]3O)[C@H](N)C[C@@H]2N)[C@H](N)[C@@H](O)[C@@H]1NC(=O)C1CCCCC1 | 32 mg/L (≈ 54 µM) | 2 mg/L (≈ 3.37 µM) | 64 mg/L (≈ 108 µM) | 8 mg/L (≈ 13.5 µM) | > 128 mg/L | 1 mg/L (≈ 1.69 µM) | 0.25 mg/L (≈ 0.422 µM) | 4 mg/L (≈ 6.75 µM) | 64 mg/L (≈ 108 µM) | > 128 mg/L | 2 mg/L (≈ 3.37 µM) | 1 mg/L (≈ 1.69 µM)
2 | CN(C)[C@H]1[C@H](O)[C@@H](N)[C@@H](O[C@H]2[C@H](O)[C@@H](O[C@H]3O[C@H](CO)[C@@H](O)[C@H](N)[C@H]3O)[C@H](N)C[C@@H]2N)O[C@@H]1CN | 64 mg/L (≈ 125 µM) | 64 mg/L (≈ 125 µM) | > 128 mg/L | > 128 mg/L | > 128 mg/L | 32 mg/L (≈ 62.7 µM) | 16 mg/L (≈ 31.3 µM) | > 128 mg/L | > 128 mg/L | > 128 mg/L | 128 mg/L (≈ 251 µM) | 32 mg/L (≈ 62.7 µM)
3 | CC(=O)N[C@H]1[C@H](O)[C@@H](N)[C@@H](O[C@H]2[C@H](O)[C@@H](O[C@H]3O[C@H](CO)[C@@H](O)[C@H](N)[C@H]3O)[C@H](N)C[C@@H]2N)O[C@@H]1CN | 2 mg/L (≈ 3.81 µM) | 8 mg/L (≈ 15.3 µM) | > 128 mg/L | 4 mg/L (≈ 7.63 µM) | > 128 mg/L | 2 mg/L (≈ 3.81 µM) | 0.5 mg/L (≈ 0.953 µM) | 16 mg/L (≈ 30.5 µM) | 128 mg/L (≈ 244 µM) | > 128 mg/L | 2 mg/L (≈ 3.81 µM) | 2 mg/L (≈ 3.81 µM)
4 | NCCCC(=O)N[C@H]1[C@H](O)[C@@H](N)[C@@H](O[C@H]2[C@H](O)[C@@H](O[C@H]3O[C@H](CO)[C@@H](O)[C@H](N)[C@H]3O)[C@H](N)C[C@@H]2N)O[C@@H]1CN | 1 mg/L (≈ 1.76 µM) | 1 mg/L (≈ 1.76 µM) | 32 mg/L (≈ 56.4 µM) | 0.5 mg/L (≈ 0.881 µM) | 32 mg/L (≈ 56.4 µM) | 0.25 mg/L (≈ 0.44 µM) | < 0.06 mg/L | 2 mg/L (≈ 3.52 µM) | 8 mg/L (≈ 14.1 µM) | > 128 mg/L | 1 mg/L (≈ 1.76 µM) | 0.25 mg/L (≈ 0.44 µM)
5 | Cc1ccccc1C(=O)NCC(=O)N[C@H]1[C@H](O)[C@@H](N)[C@@H](O[C@H]2[C@H](O)[C@@H](O[C@H]3O[C@H](CO)[C@@H](O)[C@H](N)[C@H]3O)[C@H](N)C[C@@H]2N)O[C@@H]1CN | 64 mg/L (≈ 97.3 µM) | 4 mg/L (≈ 6.08 µM) | 64 mg/L (≈ 97.3 µM) | 32 mg/L (≈ 48.7 µM) | > 128 mg/L | 2 mg/L (≈ 3.04 µM) | 0.5 mg/L (≈ 0.76 µM) | 64 mg/L (≈ 97.3 µM) | > 128 mg/L | > 128 mg/L | 4 mg/L (≈ 6.08 µM) | 8 mg/L (≈ 12.2 µM)
6 | NC[C@H]1O[C@H](O[C@H]2[C@H](O)[C@@H](O[C@H]3O[C@H](CO)[C@@H](O)[C@H](N)[C@H]3O)[C@H](N)C[C@@H]2N)[C@H](N)[C@@H](O)[C@@H]1NC(=O)C1CCNCC1 | 8 mg/L (≈ 13.5 µM) | 2 mg/L (≈ 3.37 µM) | 128 mg/L (≈ 216 µM) | 2 mg/L (≈ 3.37 µM) | 128 mg/L (≈ 216 µM) | 1 mg/L (≈ 1.68 µM) | 0.25 mg/L (≈ 0.421 µM) | 2 mg/L (≈ 3.37 µM) | 4 mg/L (≈ 6.74 µM) | > 128 mg/L | 2 mg/L (≈ 3.37 µM) | 0.25 mg/L (≈ 0.421 µM)
7 | NC[C@H]1O[C@H](O[C@H]2[C@H](O)[C@@H](O[C@H]3O[C@H](CO)[C@@H](O)[C@H](N)[C@H]3O)[C@H](N)C[C@@H]2N)[C@H](N)[C@@H](O)[C@@H]1O [BEKANAMYCIN] | 16 mg/L (≈ 33.1 µM) | 4 mg/L (≈ 8.27 µM) | 64 mg/L (≈ 132 µM) | 64 mg/L (≈ 132 µM) | > 128 mg/L | 1 mg/L (≈ 2.07 µM) | 0.25 mg/L (≈ 0.517 µM) | > 128 mg/L | 64 mg/L (≈ 132 µM) | > 128 mg/L | 4 mg/L (≈ 8.27 µM) | 32 mg/L (≈ 66.2 µM)
8 | NC[C@@H]1O[C@@H](O[C@H]2[C@H](O)[C@@H](O[C@H]3O[C@H](CO)[C@@H](O)[C@H](N)[C@H]3O)[C@H](N)C[C@@H]2N)[C@@H](O)[C@H](O)[C@H]1O [KANAMYCIN A] | 64 mg/L (≈ 132 µM) | 4 mg/L (≈ 8.26 µM) | 64 mg/L (≈ 132 µM) | > 128 mg/L | > 128 mg/L | 2 mg/L (≈ 4.13 µM) | 1 mg/L (≈ 2.06 µM) | 128 mg/L (≈ 264 µM) | > 128 mg/L | > 128 mg/L | 2 mg/L (≈ 4.13 µM) | 8 mg/L (≈ 16.5 µM)
